AHR activator – AHR activators, primary screen, cell-based, luminescence, luciferase reporter, human; AID 2796, 2010; 320,000 compounds, 2.5% hits; AHR-responsive luciferase reporter cells; activation, % at 5 µM; in the data active = activation above about 47%;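 also: 0% = vehicle wells and 100% = reference agonist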
SMARCA2 activ – SMARCA2 (BRM) function activators, primary screen, cell-based, luminescence, high throughput | MG213 cells, MMTV-luciferase reporter, dexamethasone, overnight | activation, % at 9.1 µM | 370,000 compounds, 1% hits | AID 652017, 2013; in the data active = activation above about 7.8%;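 also: 0% = vehicle wells and 100% = reference activator wells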
TAG inh – inhibitors of triacylglycerol accumulation, primary screen, cell-based, uHTS, fluorescence, H9c2; 230,000 compounds, 0.66% hits; H9c2 cells, Nile Red lipid (TAG) fluorescence; cells loaded with 200 µM oleic acid; inhibition, % at 12.5 µM;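 active = pattern-corrected inhibition of lipid staining of at least 50% with the nuclear-stain viability signal not falling by more than 50%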;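 also: 0% = DMSO wells and 100% = triacsin C control wells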
Tb MetRS inh – T. brucei MetRS inhibitors, primary screen, biochemical, luminescence | inhibition, % at 11.9 µM | 360,000 compounds, 0.4% hits | purified T. brucei MetRS, ATP depletion, Kinase-Glo luminescence | AID 624268, 2012 | methionyl-tRNA synthetase (Trypanosoma brucei brucei);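 active = inhibition above a per-plate cutoff of the control wells' mean inhibition plus 3 SD, cut at about 5.5% in these data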;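 also: 0% = DMSO wells median and 100% = median of wells with control inhibitor compound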
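Assay system: T. brucei methionyl-tRNA synthetase, purified | Medium: HEPES buffer with MgCl2, KCl, DTT, spermine, BSA, pyrophosphatase | Compound: 11.9 µM single point | Incubation: 15 min enzyme-compound preincubation, 2 h reaction, 10 min detection, 25 °C | Measured by: Kinase-Glo luciferase luminescence reporting remaining unconsumed ATP | Measure: % inhibition normalized to control-well medians | Replication: Singlicate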
Efflux pump inh – inhibitors of Candida efflux pumps in yeast, primary screen, S. cerevisiae, Nile Red, multiplex; S. cerevisiae Candida pump triplex; inhibition, % at 10 µM; 330,000 compounds, 0.44% hits; AID 485275, 2010;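 active = plate passing quality check with inhibition over a set limit, or well fluorescence over plate mean plus 4 SD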;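 also: Nile Red retained in pooled yeast measured as flow cytometry median fluorescence; 0% = buffer negative control and 100% = Enniatin B positive control; higher means more Nile Red kept so more efflux inhibition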
AHR act confirm – AHR activators, confirmation, cell-based, luminescence, luciferase reporter, human; shares compounds with AHR activator; human cells, AHR-responsive luciferase reporter; activation, % at 9 µM; 2,300 compounds, 87% hits; in the data active = activation above about 49%;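 also: HepG2 hepatoma cells carrying a DRE-driven firefly luciferase reporter; 0% = vehicle wells and 100% = reference agonist wells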
PXR counter – human PXR activators, counter-screen for AHR activator project, cell-based, luciferase luminescence; AID 434939, 2010; cell-based PXR reporter; 2,300 compounds, 88% hits; activation, % at 11.6 µM; shares compounds with AHR activator; in the data active = activation above about 11%;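 also: human hepatoma DPX-2 cells expressing full-length human PXR; 0% = DMSO and 100% = reference agonist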
Numbers without * were called inactive. Rows were chosen to be rich in hits. Some 4.1% of all compounds tested hit in one or more screens of this group.

What do the screens show for `Nc1c(C(=O)c2ccccc2)oc2ccc(Br)cc12`?
AHR activator: 79*; SMARCA2 activ: 3; Tb MetRS inh: 1; Efflux pump inh: 0; AHR act confirm: 120*; PXR counter: 12*

How did C=CCOn1c(C)c(C(C)=O)c2c3nonc3ccc21 do in these assays?
AHR activator: 81*; SMARCA2 activ: 0; TAG inh: -14; Tb MetRS inh: -1; Efflux pump inh: 0; AHR act confirm: 71*; PXR counter: 48*

Results for c1ccc(Cn2nc(-c3ccccc3)nc2-c2ccccc2)cc1 ?
AHR activator: 3; SMARCA2 activ: 4; TAG inh: 0; Tb MetRS inh: 0; Efflux pump inh: 0

How did COc1ccc(NC(=O)c2cccc3c(Br)cccc23)cc1 do in these assays?
AHR activator: 93*; SMARCA2 activ: -2; TAG inh: -14; Tb MetRS inh: -1; Efflux pump inh: 0; AHR act confirm: 121*

What do the screens show for `O=C(C1CCCN(S(=O)(=O)c2ccccc2F)C1)N1CCN(Cc2ccccc2)CC1` (stereo unspecified)?
SMARCA2 activ: 0

What do the screens show for `N#C/C(=C\c1ccc(-c2ccc(F)cc2)o1)C(=O)Nc1nc(-c2cccs2)cs1`?
AHR activator: 142*; SMARCA2 activ: -2; Tb MetRS inh: 0; Efflux pump inh: 0; AHR act confirm: 58*; PXR counter: 22*

How did COc1cc(NC(=O)c2cc([N+](=O)[O-])ccc2NC(=O)CNCc2ccccn2)cc(OC)c1 do in these assays?
AHR activator: 32; SMARCA2 activ: 1; Tb MetRS inh: 0; Efflux pump inh: 0

What do the screens show for `Cc1nc(S/C(=C/c2ccc(-c3ccc(C(=O)O)cc3)o2)C(=O)O)n[nH]1`?
AHR activator: 1; SMARCA2 activ: -2; TAG inh: 2; Tb MetRS inh: 0; Efflux pump inh: 0

What do the screens show for `O=C(N/N=C/c1cccc(O)c1)c1ccc(COc2ccc3c(c2)CCC3)o1`?
AHR activator: 118*; SMARCA2 activ: 5; Tb MetRS inh: 0; Efflux pump inh: 0; AHR act confirm: 64*; PXR counter: 19*

Results for CC(C)CN1C(=O)C[C@@]2(C(=O)N(C)c3ccc(NS(=O)(=O)c4ccc(F)cc4)cc32)C1c1ccccc1 (stereo partly specified) ?
SMARCA2 activ: -3

Results for COc1ccccc1NC(=O)c1nc[nH]c1C(=O)Nc1ccccc1OC ?
AHR activator: 108*; SMARCA2 activ: 2; TAG inh: -9; Tb MetRS inh: 0; Efflux pump inh: 0; AHR act confirm: 53*; PXR counter: 19*

What do the screens show for `CC(=O)N1CCN(C(=O)CSc2nc3cccnc3n2C)CC1`?
SMARCA2 activ: 2

What do the screens show for `COc1ccc(N2CCN(c3cc(C)c4cccc(C)c4n3)CC2)cc1`?
AHR activator: 129*; SMARCA2 activ: -2; TAG inh: 21; Tb MetRS inh: -1; Efflux pump inh: 0; AHR act confirm: 95*; PXR counter: 13*

How did Cc1nn(-c2ccccc2)nc1C(=O)Nc1ccccc1C(=O)NCC1CC1 do in these assays?
SMARCA2 activ: -2

How did CC(=O)N(/N=C1\Sc2ccccc2C1=O)c1ccccc1C do in these assays?
AHR activator: 90*; SMARCA2 activ: 7; TAG inh: -11; Tb MetRS inh: 0; Efflux pump inh: 0; AHR act confirm: 76*; PXR counter: 19*

How did Cc1nc(C)c(-c2csc(Nc3ccccn3)n2)s1 do in these assays?
AHR activator: 83*; SMARCA2 activ: -1; Tb MetRS inh: 0; Efflux pump inh: 0; AHR act confirm: 23; PXR counter: 35*

What do the screens show for `COc1ccccc1NC(=O)c1ccc(SCC(=O)NCc2ccccc2Cl)c([N+](=O)[O-])c1`?
AHR activator: 99*; SMARCA2 activ: -2; Tb MetRS inh: -1; Efflux pump inh: 0; AHR act confirm: 120*; PXR counter: 135*

What do the screens show for `COc1ccc(-c2nc3ccccc3c(=O)[nH]2)cc1`?
AHR activator: 110*; SMARCA2 activ: 4; Tb MetRS inh: 0; Efflux pump inh: 0; AHR act confirm: 106*; PXR counter: 23*

How did CCc1ccc(S(=O)(=O)/N=C2\C=CC(=O)c3ccccc32)cc1 do in these assays?
AHR activator: 112*; Efflux pump inh: 0; AHR act confirm: 93*; PXR counter: 164*

How did NC(=S)N/N=C/c1ccc(-c2ccccc2)o1 do in these assays?
AHR activator: 93*; SMARCA2 activ: 0; TAG inh: 6; Tb MetRS inh: 0; Efflux pump inh: 0; AHR act confirm: 32; PXR counter: 21*

Results for C=CCn1cnc2c(c1=O)c1nc3ccccc3nc1n2/N=C/c1ccccn1 ?
SMARCA2 activ: -3; Tb MetRS inh: 0

What do the screens show for `O=C(/C=C/c1cccc(Cl)c1)c1nc2ccccc2[nH]1`?
AHR activator: 3; SMARCA2 activ: 2; TAG inh: 15; Tb MetRS inh: 2; Efflux pump inh: 0

Results for CC(C)C(=O)OCCCN1C(=O)CCC12CCC(c1ccccc1)CC2 (stereo unspecified) ?
SMARCA2 activ: 0

What do the screens show for `c1ccc(OCc2nnc3n2CCCCC3)cc1`?
AHR activator: 0; SMARCA2 activ: -2; TAG inh: -5; Tb MetRS inh: -1; Efflux pump inh: 0

Results for O=C(Nc1ccc(F)cc1)c1oc2ccccc2c1NC(=O)C1CC1 ?
AHR activator: 127*; SMARCA2 activ: -3; Tb MetRS inh: 0; Efflux pump inh: 0; AHR act confirm: 0; PXR counter: 33*

Results for CCCc1c(C(=O)Nc2ccc(N3CCOCC3)cc2)cnn1-c1ccccc1 ?
AHR activator: 83*; SMARCA2 activ: -1; TAG inh: -6; Tb MetRS inh: -1; Efflux pump inh: 0; AHR act confirm: 102*; PXR counter: 12*

How did NS(=O)(=O)c1ccc(NC2=CC(=O)C(=O)c3ccccc32)cc1 do in these assays?
AHR activator: 114*; SMARCA2 activ: -1; Tb MetRS inh: 1; Efflux pump inh: 0; AHR act confirm: 20; PXR counter: 5

Results for O=C(NCc1ccccn1)c1ccc2ccccc2n1 ?
AHR activator: 91*; SMARCA2 activ: 3; TAG inh: -9; Tb MetRS inh: 0; Efflux pump inh: 0; AHR act confirm: 86*; PXR counter: 16*

What do the screens show for `Cc1ccc(NC(=O)CCS(=O)(=O)c2ccccc2)cc1C`?
SMARCA2 activ: 4
